# DDE Tn7 FP inh: inhibitors of Tn7 peptide binding to fibrin DD(E), primary screen, biochemical, fluorescence polarization, human fibrin, Tn7 probe; 0.13% of 370,000 active; inhibition, % at 8.3 µM; Fibrinogen beta chain (Homo sapiens), P02675; AID 720508, 2013; FP displacement of FITC-Tn7 peptide from fibrin DD(E); 0% = median of compound wells per plate;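 active means inhibition above the mean of compounds falling within the control limits plus 3 SD of them, cut at about 14% in these data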
#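 Test system – human fibrin DD(E) · Times – 10 min preincubation, 3 h with tracer, room temperature · Detection – fluorescence polarization of the labelled Tn7 tracer · Measure – percent inhibition normalized to high-control wells · Benchmarks – high control wells with 10 µM unlabelled Aha-Tn7 peptide (full inhibition) · Repeats – singlicate testing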
# Tn6 DDE FP: inhibitors of Tn6 peptide binding to fibrin DD(E), primary screen, biochemical, fluorescence polarization, human fibrin, Tn6 probe | inhibition, % at 8.3 µM | Fibrin DD(E) TRITC-Tn6 fluorescence polarization displacement | 0.21% of 370,000 active | AID 720509, 2013;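 active means inhibition above a per-campaign cutoff: mean of compounds within control limits plus 3 SD, cut at about 15% in these data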
# ABCG2 block: ABCG2 efflux pump inhibitors, primary screen, multiplex with ABCB1, IgMXP3 cells, flow cytometry; Broad substrate specificity ATP-binding cassette transporter ABCG2 (Homo sapiens), Q9UNQ0; 0.1% of 190,000 active; JC-1 efflux; AID 1325, 2008; inhibition, % at 6.6 µM;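 active means inhibition above 80%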
#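 System: two drug-resistant human cell lines, ABCG2 and ABCB1; controls: nicardipine high and DMSO low controls; times: 10 min exposure at 25 °C with rotation, no wash; detection: flow cytometry of retained JC-1 fluorescence; read-out basis: percent efflux inhibition, scaled nicardipine 100% to DMSO 0%; doses: one concentration, 6.6 µM final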
# GRK2 inh: compounds blocking aptamer binding on GRK2 – biochemical, human GRK2, bead flow cytometry, HTS, primary screen. Beta-adrenergic receptor kinase 1 (Homo sapiens), P25098. FAM-aptamer displacement from GRK2. 0.59% of 330,000 active. inhibition of aptamer binding, % at 10 µM;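 active means inhibition of aptamer binding above 40%, roughly 3 SD of noise, on plates passing a quality check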;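 further: median bead fluorescence of bound FAM aptamer so fluorescent compounds give negative values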
# Target sequence (P25098 whole entry, looked up): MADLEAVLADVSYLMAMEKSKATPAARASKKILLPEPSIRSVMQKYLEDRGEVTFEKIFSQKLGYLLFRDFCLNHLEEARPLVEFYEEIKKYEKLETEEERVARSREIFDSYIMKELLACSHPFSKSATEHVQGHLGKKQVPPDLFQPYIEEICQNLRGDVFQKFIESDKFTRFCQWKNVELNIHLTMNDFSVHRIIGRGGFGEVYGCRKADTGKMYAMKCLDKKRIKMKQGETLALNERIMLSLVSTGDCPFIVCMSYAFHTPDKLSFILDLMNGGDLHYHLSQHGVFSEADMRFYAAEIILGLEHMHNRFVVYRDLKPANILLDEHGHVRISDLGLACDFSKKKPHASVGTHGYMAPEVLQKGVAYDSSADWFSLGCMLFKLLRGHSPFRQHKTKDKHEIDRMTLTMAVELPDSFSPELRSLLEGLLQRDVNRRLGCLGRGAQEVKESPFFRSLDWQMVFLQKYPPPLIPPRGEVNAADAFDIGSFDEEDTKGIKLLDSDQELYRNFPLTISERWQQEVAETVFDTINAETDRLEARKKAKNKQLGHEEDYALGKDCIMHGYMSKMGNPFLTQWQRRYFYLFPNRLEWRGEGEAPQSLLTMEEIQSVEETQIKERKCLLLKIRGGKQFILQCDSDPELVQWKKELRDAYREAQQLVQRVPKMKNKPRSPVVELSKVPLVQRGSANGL
# Ins promoter up: insulin promoter activators in MIN6 cells, imaging, high-content screening, mouse beta cells; MIN6 insulin promoter-GFP reporter; stronger effect = higher value; 0.3% of 190,000 active; z-score at 5 µM; AID 1625, 2009;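 active means z-score above 3 at 5 µM with at least 500 cells counted in the well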
# ABCB1 block: ABCB1 efflux pump inhibitors, primary screen, cell-based, multiplex, flow cytometry, ABCG2 counter-screen; ATP-dependent translocase ABCB1 (Homo sapiens), P08183; 0.067% of 190,000 active; CCRF-Adr cells, JC-1 efflux; inhibition, % at 6.6 µM; in the data active means inhibition above about 40%;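 further: higher value means more JC-1 retained so stronger ABCB1 efflux block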
# GRK2 inh confirm: GRK2 aptamer-displacing inhibitors, retest, confirmation, biochemical, cherry pick 1, bead flow cytometry; aptamer displacement, % at 10 µM; shares compounds with GRK2 inh; 4% of 2,000 active; bead-bound GRK2, FAM-aptamer displacement;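 active means aptamer displacement above 40%, near three times the noise of non-fluorescent compounds, on plates passing quality checks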;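 further: negative values mostly reflect intrinsic compound fluorescence rather than true enhancement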
# FAM quench CP1: aptamer fluorescence quenching in GRK2 counter-screen | shares compounds with GRK2 inh | Carboxyfluorescein RNA aptamer on beads, flow cytometry quenching; stronger effect = lower value | fluorescence response (% of DMSO), % at 10 µM | 2,000 tested, under 10 active | AID 504580;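 active means compounds that quench the bead-bound fluorescent RNA probe, cutting fluorescence to under half of the solvent control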;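 further: counterscreen run without GRK2 so only probe quenching by compound is measured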
# GRK2 confirm 2: GRK2 aptamer-displacing inhibitors, hit retest, confirmation, biochemical, cherry pick 2, bead flow cytometry; shares compounds with GRK2 inh; bead-bound GRK2, FAM-aptamer displacement; inhibition of aptamer binding, % at 10 µM; 360 tested, under 10 active; AID 504782, 2011;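 active means inhibition of aptamer binding above 40%, about triple the noise seen with nonglowing compounds, on plates passing quality control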;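 further: negative values mostly come from compounds that fluoresce themselves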
# FAM quench SP: quenches fluorescent RNA aptamer, GRK2 hit artifact; shares compounds with GRK2 inh; 360 tested, under 10 active; carboxyfluorescein RNA aptamer beads, flow cytometry quenching; stronger effect = lower value; fluorescence response vs DMSO, % at 10 µM;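 active means response vs DMSO under 50%, meaning signal dropped by over half, treated as fluorescence quencher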;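 further: labelled aptamer on streptavidin beads without GRK2 as a quench counter-screen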
# Hits are given with their value; - = inactive; . = not tested or not shown. This is a sample that favours compounds with a hit; in the whole collection about 0.99% have one here.
SMILES,DDE Tn7 FP inh,Tn6 DDE FP,ABCG2 block,GRK2 inh,Ins promoter up,ABCB1 block,GRK2 inh confirm,FAM quench CP1,others
CCCCc1nc2sc3c(c2c(=O)[nH]1)CCC3,-,-,-,58.0,-,-,-,-,
COC(=O)c1cc2c(ccn2-c2ccc(F)cc2)n1C(C)C,-,-,-,67,-,-,-,-,
CN(Cc1ccccc1)Cc1nc2c(c(=O)n(C)c(=O)n2C)n1CCc1ccccc1,-,-,.,-,.,.,-,-,
Nc1nc(SCC(=O)NCc2ccco2)[nH]c(=O)c1-c1ccccc1,-,-,-,-,-,-,.,.,GRK2 confirm 2=-;FAM quench SP=-
Cc1cccc2c1NC(=O)C2=O,-,-,.,.,.,.,.,.,
O=C(O)c1ccc(OC(F)(F)C(F)C(F)(F)F)cc1 (centres undefined),-,-,-,76.0,-,-,-,-,
Cc1ccc(CNC(=O)CN2CCN(c3ccc(F)cc3)CC2)cc1,-,-,.,43,.,.,-,-,
O=C(O)CCC(=O)NC1CCCCCCC1,-,-,-,65,-,-,-,-,
CCCn1c(=O)c2sccc2n2c(CCCC(=O)NCc3cccnc3)nnc12,-,-,.,-,.,.,.,.,
COC(=O)CNc1nc(C2CC2)nc2c1nnn2Cc1ccccc1Cl,-,-,-,-,.,-,.,.,
CCC(=O)Nc1nnc(SCC(=O)Nc2ccc3c(c2)OCCO3)s1,-,-,.,68,.,.,.,.,GRK2 confirm 2=-;FAM quench SP=-
Cc1cc(NC(=O)C2CCN(S(=O)(=O)c3cnc[nH]3)CC2)ccc1Br,-,-,-,43,-,-,-,-,
CC(=O)c1ccc(NC(=O)CSc2nnc(NC(=O)c3ccco3)s2)cc1,.,.,.,46,.,.,.,.,GRK2 confirm 2=-;FAM quench SP=-
CCC1Oc2ccccc2N(CC(=O)NCCCN2CCCCC2C)C1=O (centres undefined),-,-,-,61,-,-,-,-,
CCc1ccc(NC(=O)c2cc(S(=O)(=O)N3CCCC3)ccc2F)cc1,-,-,.,.,.,.,.,.,
Cc1ccc(C2=CCN(C)C(=O)N2c2ccc([N+](=O)[O-])cc2)cc1,-,-,.,.,.,.,.,.,
COc1cc(NC(=O)c2cc(C)on2)c(OC)cc1Cl,-,-,.,.,.,.,.,.,
C[C@@H]1ON(C)[C@H]2C[C@H]3c4[nH]c5c(-c6ccccc6F)cccc5c4CCN3C[C@@H]12,-,-,.,.,.,.,.,.,
CN(Cc1ccccc1)S(=O)(=O)c1cccc(C(=O)OCc2ccc(C(F)(F)F)cc2)c1,-,-,.,.,.,.,.,.,
Fc1ccc(NC2CCC23CCC(c2ccccc2)CC3)cc1C(F)(F)F (centres undefined),-,-,.,.,.,.,.,.,
S=C(Nc1ccccc1)N1CCOCCOCCN(C(=S)Nc2ccccc2)CCOCCOCC1,-,-,.,-,-,.,.,.,
CC(=O)c1cccc(Nc2cc(C)nc3ccccc23)c1,-,-,.,-,.,.,.,.,
C/C(=N\NC(=O)c1ccc(OC2OCCOC2Oc2ccc(C(=O)N/N=C(\C)c3ccncc3)cc2)cc1)c1ccncc1 (centres undefined),-,-,.,50,-,.,-,-,
COc1ccc(CCC(C)N(C)Cc2ccccc2)cc1 (centres undefined),-,-,.,-,.,.,-,-,
COc1cc(NC(=O)c2cc(-c3cc(F)ccc3OC(C)C)n[nH]2)cc(OC)c1OC,-,-,.,.,.,.,.,.,
SMILES,DDE Tn7 FP inh,Tn6 DDE FP,ABCG2 block,GRK2 inh,Ins promoter up,ABCB1 block,GRK2 inh confirm,FAM quench CP1,others
Cc1ccc(-c2cnc3ccccc3n2)cc1C,-,-,.,-,.,.,-,-,
Cn1c(CSCc2ccccc2)nnc1SCC(=O)Nc1nccs1,-,-,-,50,-,-,-,-,
C[C@@H]1CCCCO[C@H](CN(C)Cc2ccc(C(F)(F)F)cc2)[C@@H](C)CN([C@H](C)CO)C(=O)c2cc(NS(=O)(=O)c3cn(C)cn3)ccc2O1,-,-,.,.,.,.,.,.,
COc1cccc(C(NC(C)=O)c2ccc3cccnc3c2O)c1 (centres undefined),-,-,.,80,.,.,-,-,
COc1ccccc1NC(=O)c1ccccc1C(=O)Nc1ccccc1OC,-,-,.,54,.,.,.,.,GRK2 confirm 2=-;FAM quench SP=-
COc1ccc(OC)c(N(C(=O)c2snc(C(N)=O)c2N)C(C(=O)NCC2CCCO2)c2ccc3ncccc3c2)c1 (centres undefined),-,-,.,50,.,.,-,-,
Cc1c(NC(=O)c2ccco2)cccc1-c1nc2cccnc2s1,-,-,-,46,-,-,-,-,
O=C(Nc1ccccc1C(=O)O)/C(=C/c1ccc([N+](=O)[O-])cc1)NC(=O)c1ccc(Br)o1,-,-,-,80,-,-,-,-,
CCOc1c2c(nc3ccc(Cl)cc13)CCC2,-,-,-,-,-,-,.,.,GRK2 confirm 2=-;FAM quench SP=-
COc1cc(NC(=O)c2csc(-c3ccncc3)n2)cc(C(=O)Nc2cccc(C(F)(F)F)c2)c1,-,-,.,-,-,.,-,-,
Cc1ccc(CNC(=O)C2CCCN(S(=O)(=O)c3ccc(-n4cnnn4)cc3)C2)cc1 (centres undefined),-,-,.,-,.,.,-,-,
COc1cc(C=Nn2c(-c3n[nH]c4c3CCC4)n[nH]c2=S)ccc1OCc1ccccc1,-,-,.,.,.,.,.,.,
CCN(CC)CCn1c(OC)cc(=O)[nH]c1=O,-,-,-,69,-,-,-,-,
O=C(/C=C/c1cccc(Br)c1)OCC(=O)N1CCN(c2ccccc2)CC1,-,-,.,76,.,.,-,-,
CC(Oc1ccccc1)C(=O)N1CCN(c2ccc(N3CCOCC3)nn2)CC1 (centres undefined),-,-,.,-,.,.,-,-,
CC12CCC(c3n[nH]c(=S)nc31)C2(C)C (centres undefined),-,-,-,73,-,-,.,.,GRK2 confirm 2=-;FAM quench SP=-
Cc1cccc(C)c1NC(=O)CN(C)CC(=O)c1c(N)n(Cc2ccccc2)c(=O)n(C)c1=O,-,-,.,-,.,.,-,-,
O=C(N/N=C/c1c[nH]c2ccccc12)c1[nH]c2ccc(Br)cc2c1-c1ccccc1,-,-,-,.,-,-,.,.,
